Results published in ChEMBL document CHEMBL1129594 (J Med Chem, 1996).
One block for each compound: values may come before it.

Tests used:
Vanilloid receptor = Vanilloid receptor (Rattus norvegicus, UniProt Q9ERZ8+Q9WUD2+O35433); test: Compound tested in vitro for [Ca2+] influx into neonatal rat dorsal root ganglia (DRG); assay type: functional
Mus musculus [1] = test: In vivo tail-flick latency after peroral administration in mouse as an evaluation of antinociceptive potency; assay type: functional; conditions: po
Mus musculus [2] = test: Compound tested for in vivo writhing antinociceptive assay in mouse after subcutaneous administration; assay type: functional; conditions: sc
Outline: (§1)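 Female CD-1 mice (20 g), kept on 12 h light/12 h dark and fasted overnight, 10 per group. Drug or vehicle was given sc or orally 55 min before ip acetic acid (0.3 mL, 200 mM). Abdominal constrictions were counted over the 5 min starting 5 min after acid. Effect was taken as the drug/vehicle writhe ratio, and ED50 (dose halving writhes) came from a logistic fit with standard error.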

Cavia porcellus [3] = test: Threshold dose required to cause increase in airway opening pressure […] of guinea pig after intravenous administration
Mus musculus [4] = test: In vivo tail-flick latency after subcutaneous administration in mouse as an evaluation of antinociceptive potency; assay type: functional; conditions: sc
Cavia porcellus [5] = test: Threshold dose required to cause increase in airway opening pressure […] of guinea pig after intravenous administration; assay type: functional
Outline: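 Dunkin-Hartley guinea pigs (400-450 g, n = 4 per group) under urethane (2 g/kg), held at 37 °C. Carotid cannula for blood pressure, jugular cannula for iv drug. Tracheal cannula with ventilation at 60 strokes/min and 10 mL/kg tidal volume. Airway opening pressure was read by differential transducer on the tracheal side arm. Threshold iv dose raising Pao was recorded.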

Mus musculus [6] = test: Compound tested for in vivo writhing antinociceptive assay in mouse after peroral administration; assay type: functional; conditions: po; outline: as §1

Structure (SMILES): COc1cc(CN/C(S)=N/C=C\c2ccc(Cl)cc2)ccc1O
EC50 (Vanilloid receptor): 41 nM

Structure (SMILES): COc1cc(C/N=C(\S)NCCc2ccc(Cl)cc2)ccc1OCC[N+](C)(C)C.O=C([O-])C(F)(F)F
EC50 (Vanilloid receptor): > 100000 nM

Structure (SMILES): CCCCCCCC/C=C\CCCCCCCC(=O)NCc1ccc(OCCN)c(OC)c1
ED50 (Mus musculus [1]): 184 µmol/kg
ED50 (Mus musculus [2]): 3.06 µmol/kg
Dose (Cavia porcellus [3]): >0.1 µM/kg
ED50 (Mus musculus [4]): 6.3 µmol/kg

Structure (SMILES): COc1cc(CNC(=S)NCc2ccc(C(C)(C)C)cc2)ccc1O
EC50 (Vanilloid receptor): 510 nM

Structure (SMILES): COc1cc(CN/C(S)=N/C=C/c2ccc(Cl)cc2)ccc1O
EC50 (Vanilloid receptor): 410 nM

Structure (SMILES): COc1cc(C/N=C(\S)NCc2ccc(C(C)(C)C)cc2)ccc1OCCN
ED50 (Mus musculus [1]): 1.45 µmol/kg
EC50 (Vanilloid receptor): 170 nM
ED50 (Mus musculus [2]): 0.49 µmol/kg
Dose (Cavia porcellus [5]): 0.062 µM/kg
ED50 (Mus musculus [6]): 2.55 µmol/kg
ED50 (Mus musculus [4]): 0.4 µmol/kg

Structure (SMILES): COc1cc(C/N=C(\S)NCCc2ccc(Cl)cc2)ccc1OCCN
ED50 (Mus musculus [1]): 22.9 µmol/kg
ED50 (Mus musculus [2]): 3.32 µmol/kg
Dose (Cavia porcellus [5]): 0.137 µM/kg
ED50 (Mus musculus [6]): 11.4 µmol/kg
ED50 (Mus musculus [4]): 4.8 µmol/kg

Structure (SMILES): COc1cc(C/N=C(\S)NCCc2ccc(Cl)cc2)ccc1O
ED50 (Mus musculus [1]): 370 µmol/kg
EC50 (Vanilloid receptor): 56 nM
ED50 (Mus musculus [2]): 10.1 µmol/kg
Dose (Cavia porcellus [5]): 0.025 µM/kg
ED50 (Mus musculus [4]): 11.8 µmol/kg

Structure (SMILES): COc1cc(CNC(=O)CCCC/C=C/C(C)C)ccc1O [CAPSAICIN]
ED50 (Mus musculus [1]): 962 µmol/kg
ED50 (Mus musculus [2]): 5.72 µmol/kg
Dose (Cavia porcellus [5]): 0.018 µM/kg
ED50 (Mus musculus [4]): 10.3 µmol/kg

Structure (SMILES): CCCCCCCC/C=C\CCCCCCCC(=O)NCc1ccc(O)c(OC)c1 [OLVANIL]
ED50 (Mus musculus [1]): > 400 µmol/kg
ED50 (Mus musculus [2]): 2.1 µmol/kg
Dose (Cavia porcellus [3]): >0.1 µM/kg
ED50 (Mus musculus [4]): 11.3 µmol/kg

The remaining lines, values ahead:

EC50 (Vanilloid receptor): 710 nM
Structure (SMILES): COc1cc(C/N=C(\S)NCCc2ccc(C(C)(C)C)cc2)ccc1OCCN

EC50 (Vanilloid receptor): 3520 nM
Structure (SMILES): COc1cc(C/N=C(\S)NCCc2ccc(Cl)cc2)ccc1OCCN(C)C

EC50 (Vanilloid receptor): 130 nM
Structure (SMILES): COc1cc(C/N=C(\S)NCCc2ccc(Cl)cc2Cl)ccc1O

EC50 (Vanilloid receptor): 6140 nM
Structure (SMILES): CCOC(=O)NCCOc1ccc(C/N=C(\S)NCCc2ccc(Cl)cc2)cc1OC

EC50 (Vanilloid receptor): 2720 nM
Structure (SMILES): COc1cc(C/N=C(\S)NCCc2ccccc2)ccc1OCCN

EC50 (Vanilloid receptor): 2300 nM
Structure (SMILES): COc1cc(C/N=C(\S)NCCc2ccc(F)cc2)ccc1OCCN

EC50 (Vanilloid receptor): 5130 nM
Structure (SMILES): COc1cc(C/N=C(\S)NCCc2ccc(Cl)cc2)ccc1OCCNC(C)=O

EC50 (Vanilloid receptor): 320 nM
Structure (SMILES): COc1cc(C/N=C(\S)NCCc2ccc(Cl)cc2Cl)ccc1OCCN

EC50 (Vanilloid receptor): 53000 nM
Structure (SMILES): COc1cc(C/N=C(\S)NCCc2ccc(Cl)cc2)ccc1OCCN1C(=O)c2ccccc2C1=O

EC50 (Vanilloid receptor): 480 nM
Structure (SMILES): COc1cc(C/N=C(\S)NCCc2ccccc2)ccc1O

EC50 (Vanilloid receptor): 7030 nM
Structure (SMILES): CNCCOc1ccc(C/N=C(\S)NCCc2ccc(Cl)cc2)cc1OC

EC50 (Vanilloid receptor): 3000 nM
Structure (SMILES): COc1cc(C/N=C(\S)NCCc2ccc(Cl)cc2)ccc1OCCNC(=O)OC(C)(C)C

EC50 (Vanilloid receptor): 130 nM
Structure (SMILES): COc1cc(C/N=C(\S)NCCc2ccc(F)cc2)ccc1O
